Measurements from ChEMBL document CHEMBL5154945, “Discovery and Optimization of Pyrrolopyrimidine Derivatives as Selective Disruptors of the Perinucleolar Compartment, a Marker of Tumor Progression toward Metastasis” (J Med Chem, 2022).
Several values for one entry are separate records, joined by “and”; a condition that tells them apart may be missing. Identical values can stand only once.

Key:
PC-3M = test: Anticancer activity in human PC-3M cells expressing PTB/GFP fusion protein assessed as perinucleolar compartment disassembly and measured after 24 hrs by Hoechst 33342 staining based microscopic method; format: functional, cell-based
Summary of the method: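 Imaged by high-content microscopy. Nuclei with PNC spots ≥3 and >0 scored positive. PNC prevalence % = PNC-positive nuclei/total nuclei ×100, normalized to DMSO (0% activity) and 0% PNC (−100%). IC50 from concentration-response.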

[1] = Permeability of the compound at pH 7.4 incubated for 30 mins by UV plate reader based PAMPA assay; conditions: for permeability: pampa, pH 7.4, 0.5 h
[2] = Microsomal stability in CD1 mouse liver microsomes assessed as half life measured upto 60 mins in presence of NADPH by LC-MS analysis; conditions: for half-life at 1 h: CD1, mouse, liver microsomes; for t1/2: mouse, microsomes, 1 h
[3] = Kinetic solubility of compound
[4] = Cytotoxicity against human PC-3M cells expressing PTB/GFP fusion protein assessed as reduction in ATP level and measured after 24 to 48 hrs by ATPlite luminescence assay; format: toxicity, cell-based
in vitro = conditions: human, PC-3M cells expressing PTB/GFP fusion protein

SMILES | IC50 (PC-3M; read-out: pIC50 (converted)) | permeability [1] | half-life at 1 h [2] | solubility kinetic [3] | IC50 (PC-3M; read-out: IC50) | t1/2 [2] | Papp at 0.5 h ([1]; PAMPA, pH 7.4) | IC50 [4] | selectivity ratio (in vitro)
N=c1c2c(-c3ccccc3)c(-c3ccccc3)n(CCc3ccccc3)c2ncn1[C@H]1CC[C@H](O)CC1 | 339 nM | > 1000 10^-6 cm/s | 120 min | > 132 µM and > 65 µg/mL |  |  |  |  | 
CC[C@@]1(O)C(=O)OCc2c1cc1n(c2=O)Cc2cc3ccccc3nc2-1 [CAMPTOTHECIN] |  |  |  |  | 190 nM |  |  | 480 nM | 2.5
COc1cccc2c1C(=O)c1c(O)c3c(c(O)c1C2=O)C[C@@](O)(C(=O)CO)C[C@@H]3O[C@H]1C[C@H](N)[C@H](O)[C@H](C)O1 [DOXORUBICIN] |  |  |  |  | 860 nM |  |  | 660 nM | 
N=c1c2c(-c3ccccc3)c(-c3ccccc3)n(Cc3ccc(OC(F)(F)F)cc3)c2ncn1C1CCOCC1 | 955 nM | > 1000 10^-6 cm/s |  |  |  | 72 min |  |  | 
COc1ccc(Cn2c(-c3ccccc3)c(-c3ccccc3)c3c(=N)n(CC4CCOCC4)cnc32)cc1 | 9330 nM | 1266.09 10^-6 cm/s |  |  |  | 13 min |  |  | 
N=c1c2c(-c3ccccc3)c(-c3ccccc3)n(Cc3ccccc3)c2ncn1C1CCC(=O)CC1 | 302 nM | > 1000 10^-6 cm/s |  | 75 µM and 36 µg/mL |  | 38.2 min |  |  | 
N=c1c2c(-c3ccccc3)c(-c3ccccc3)n(Cc3ccc(S(N)(=O)=O)cc3)c2ncn1CC1CCOCC1 | 25100 nM | < 1 10^-6 cm/s |  |  |  | 8.3 min |  |  | 
N=c1c2c(-c3ccccc3)c(-c3ccccc3)n(CCc3ccccc3)c2ncn1CC1CCOCC1 |  | 1229.2 10^-6 cm/s |  |  | 10000 nM | 7.3 min |  |  | 
N=c1c2c(-c3ccccc3)c(-c3ccccc3)n(Cc3ccc(OC(F)(F)F)cc3)c2ncn1[C@H]1CC[C@H](O)CC1 | 631 nM | 1246.89 10^-6 cm/s | 120 min |  |  |  |  |  | 
N=c1c2c(-c3ccccc3)c(-c3ccccc3)n(CC3CC3)c2ncn1CCCO |  | > 1000 10^-6 cm/s |  |  | 6310 nM | 25.4 min |  |  | 
N#Cc1c(-c2ccccc2)c(-c2ccccc2)n(Cc2ccccc2)c1N |  | 62 10^-6 cm/s |  |  | > 20000 nM | 13.3 min |  |  | 
N=c1c2c(-c3ccccc3)c(-c3ccccc3)n(Cc3ccccc3)c2ncn1[C@H]1CC[C@@H](O)CC1 | 832 nM | > 1000 10^-6 cm/s |  |  |  | 52.3 min |  |  | 
Cc1c(C)n(Cc2ccccc2)c2ncn(CCCO)c(=N)c12 |  | 609.3 10^-6 cm/s | 120 min |  | > 20000 nM |  |  |  | 

Further lines, with some results ahead:

IC50 (PC-3M; read-out: pIC50 (converted)) | permeability [1] | half-life at 1 h [2] | solubility kinetic [3] | IC50 (PC-3M; read-out: IC50) | t1/2 [2] | Papp at 0.5 h ([1]; PAMPA, pH 7.4) | SMILES | IC50 [4] | selectivity ratio (in vitro)
316 nM | > 1000 10^-6 cm/s |  | 18 µM and 8.3 µg/mL | 320 nM | 29.6 min |  | N=c1c2c(-c3ccccc3)c(-c3ccccc3)n(Cc3ccccc3)c2ncn1C1CCOCC1 |  | 
832 nM | > 1000 10^-6 cm/s |  |  |  | 25.1 min |  | N=c1c2c(-c3ccccc3)c(-c3ccccc3)n(Cc3ccccc3)c2ncn1CCO |  | 
2000 nM | > 1000 10^-6 cm/s |  |  |  | 2.4 min |  | N=c1c2c(-c3ccccc3)c(-c3ccccc3)n(Cc3ccccc3)c2ncn1C[C@@H]1CCCC[C@H]1O (relative stereo) |  | 
2140 nM | > 1000 10^-6 cm/s |  |  |  | 19.9 min |  | COc1ccc(Cn2c(-c3ccccc3)c(-c3ccccc3)c3c(=N)n(CCCO)cnc32)cc1 |  | 
2950 nM | 1358 10^-6 cm/s |  |  |  | 14.3 min |  | CN(C)CCn1cnc2c(c(-c3ccccc3)c(-c3ccccc3)n2Cc2ccccc2)c1=N |  | 
 | 294.4 10^-6 cm/s |  |  | 12600 nM | 77.9 min |  | CN(C)CCCn1cnc2c(c(-c3ccccc3)c(-c3ccccc3)n2CCc2ccccc2)c1=N |  | 
12600 nM |  | 120 min |  | 12600 nM |  | 320 ×10⁻⁶ cm/s | CN(C)CCCn1cnc2c(c(-c3ccccc3)c(-c3ccccc3)n2Cc2ccccc2)c1=N |  | 
6610 nM | 445.1 10^-6 cm/s |  |  |  | 29.9 min |  | N=c1c2c(-c3ccccc3)c(-c3ccccc3)n(Cc3ccccc3)c2ncn1CCNc1ccncc1 |  | 
